Source: ChEMBL document CHEMBL3217692, “Synthesis and cytotoxicity evaluation of novel pyrido[3,4-d]pyrimidine derivatives as potential anticancer agents” (2012)

Legend:
Type in all cases: functional
[1] = Cytotoxicity against human NCI-ADR-RES cells assessed as cell growth at 10 uM after 48 hrs by sulforhodamine B assay relative to control; settings: read-out: Activity
Outline: (§1)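 Adherent cells were grown in RPMI 1640 with 5% FBS and 2 mM L-glutamine, seeded at 5000–40 000 cells/well by doubling time, and held 24 h at 37 °C, 5% CO2 before drug. Time-zero plates were TCA-fixed. Compound in DMSO, single dose 10 μM, 48 h. Cells were fixed with cold TCA (final 10%, 60 min, 4 °C) and stained with 0.4% SRB. Bound dye was dissolved in 10 mM Tris base and read at 515 nm. Percent growth was derived from time-zero, control and treated absorbances.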

[2] = Cytotoxicity against human OVCAR3 cells assessed as cell growth at 10 uM after 48 hrs by sulforhodamine B assay relative to control; settings: OVCAR-3, 48 h, read-out: Activity; outline: as §1
IGROV-1 = test: Cytotoxicity against human IGROV1 cells assessed as cell growth at 10 uM after 48 hrs by sulforhodamine B assay relative to control; settings: IGROV-1, 48 h, read-out: Activity; outline: as §1
[3] = Cytotoxicity against human UACC62 cells assessed as cell growth at 10 uM after 48 hrs by sulforhodamine B assay relative to control; settings: UACC-62, 48 h, read-out: Activity
Outline: (§2)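 NCI-60 single-dose screen. Cells were grown in RPMI 1640 with 5% FBS and 2 mM L-glutamine, seeded at 5000–40 000 cells/well according to doubling time, and pre-incubated 24 h at 37 °C, 5% CO2. Time-zero plates were TCA-fixed at dosing. Compound in DMSO was given at 10 μM for 48 h. Cells were then fixed in cold TCA, stained with 0.4% SRB, solubilised in 10 mM Tris base and read at 515 nm. Growth % was calculated from time-zero, control and treated absorbances.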

SK-MEL-28 = test: Cytotoxicity against human SK-MEL-28 cells assessed as cell growth at 10 uM after 48 hrs by sulforhodamine B assay relative to control; settings: SK-MEL-28, 48 h, read-out: Activity; outline: as §1
SK-MEL-2 = test: Cytotoxicity against human SK-MEL-2 cells assessed as cell growth at 10 uM after 48 hrs by sulforhodamine B assay relative to control; settings: SK-MEL-2, 48 h, read-out: Activity; outline: as §1
Malme-3M = test: Cytotoxicity against human MALME-3M cells assessed as cell growth at 10 uM after 48 hrs by sulforhodamine B assay relative to control; settings: read-out: Activity; outline: as §1
U-251 = test: Cytotoxicity against human U251 cells assessed as cell growth at 10 uM after 48 hrs by sulforhodamine B assay relative to control; settings: U-251, 48 h, read-out: Activity; outline: as §2
SNB-75 = test: Cytotoxicity against human SNB75 cells assessed as cell growth at 10 uM after 48 hrs by sulforhodamine B assay relative to control; settings: SNB-75, 48 h, read-out: Activity; outline: as §1
SNB-19 = test: Cytotoxicity against human SNB19 cells assessed as cell growth at 10 uM after 48 hrs by sulforhodamine B assay relative to control; settings: SNB-19, 48 h, read-out: Activity; outline: as §1
SF-268 = test: Cytotoxicity against human SF268 cells assessed as cell growth at 10 uM after 48 hrs by sulforhodamine B assay relative to control; settings: SF-268, 48 h, read-out: Activity; outline: as §1
SW-620 = test: Cytotoxicity against human SW620 cells assessed as cell growth at 10 uM after 48 hrs by sulforhodamine B assay relative to control; settings: SW-620, 48 h, read-out: Activity; outline: as §1
KM12 = test: Cytotoxicity against human KM12 cells assessed as cell growth at 10 uM after 48 hrs by sulforhodamine B assay relative to control; settings: KM12, 48 h, read-out: Activity; outline: as §1
HT-29 = test: Cytotoxicity against human HT-29 cells assessed as cell growth at 10 uM after 48 hrs by sulforhodamine B assay relative to control; settings: HT-29, 48 h, read-out: Activity; outline: as §1
[4] = Cytotoxicity against human HCT15 cells assessed as cell growth at 10 uM after 48 hrs by sulforhodamine B assay relative to control; settings: HCT-15, 48 h, read-out: Activity; outline: as §1
COLO 205 = test: Cytotoxicity against human COLO205 cells assessed as cell growth at 10 uM after 48 hrs by sulforhodamine B assay relative to control; settings: COLO 205, 48 h, read-out: Activity; outline: as §1
HOP-62 = test: Cytotoxicity against human HOP62 cells assessed as cell growth at 10 uM after 48 hrs by sulforhodamine B assay relative to control; settings: HOP-62, 48 h, read-out: Activity; outline: as §1
[5] = Cytotoxicity against human EKVX cells assessed as cell growth at 10 uM after 48 hrs by sulforhodamine B assay relative to control; settings: read-out: Activity; outline: as §1
A549 = test: Cytotoxicity against human A549 cells assessed as cell growth at 10 uM after 48 hrs by sulforhodamine B assay relative to control; settings: A549, 48 h, read-out: Activity; outline: as §1
HL-60(TB) = test: Cytotoxicity against human HL-60(TB) cells assessed as cell growth at 10 uM after 48 hrs by sulforhodamine B assay relative to control; settings: HL-60, 48 h, read-out: Activity
Outline: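 Suspension line grown in RPMI 1640 with 5% FBS and 2 mM L-glutamine, plated at 5000–40 000 cells/well and preincubated 24 h at 37 °C, 5% CO2. Time-zero plates fixed at dosing. Single 10 μM dose in DMSO for 48 h. Settled cells fixed with TCA (final 16%), then stained with 0.4% SRB, solubilised in 10 mM Tris and read at 515 nm. Growth percentage calculated against time-zero and untreated control.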

786-0 = test: Cytotoxicity against human 786-0 cells assessed as cell growth at 10 uM after 48 hrs by sulforhodamine B assay relative to control; settings: 786-0, 48 h, read-out: Activity; outline: as §1
A498 = test: Cytotoxicity against human A498 cells assessed as cell growth at 10 uM after 48 hrs by sulforhodamine B assay relative to control; settings: A498, 48 h, read-out: Activity; outline: as §1
RXF 393 = test: Cytotoxicity against human RXF393 cells assessed as cell growth at 10 uM after 48 hrs by sulforhodamine B assay relative to control; settings: RXF 393, 48 h, read-out: Activity; outline: as §1
[6] = Cytotoxicity against human UO31 cells assessed as cell growth at 10 uM after 48 hrs by sulforhodamine B assay relative to control; settings: UO-31, 48 h, read-out: Activity; outline: as §2
DU-145 = test: Cytotoxicity against human DU145 cells assessed as cell growth at 10 uM after 48 hrs by sulforhodamine B assay relative to control; settings: DU-145, 48 h, read-out: Activity; outline: as §1
T47D = test: Cytotoxicity against human T47D cells assessed as cell growth at 10 uM after 48 hrs by sulforhodamine B assay relative to control; settings: read-out: Activity; outline: as §1

For `COc1nccc2c(-c3cccc(F)c3)nc(N)nc12`, the growth at 10 µM [1] was 110%, the growth at 10 µM [2] was 107% and the growth at 10 µM (IGROV-1) was 117%. The growth at 10 µM [3] was 101%, the growth at 10 µM (SK-MEL-28) was 97% and the growth at 10 µM (SK-MEL-2) was 89.5%. It also gave a growth at 10 µM (Malme-3M) of 115%, a growth at 10 µM (U-251) of 94.9% and a growth at 10 µM (SNB-75) of 91.1%. The growth at 10 µM (SNB-19) was 107%, the growth at 10 µM (SF-268) was 108% and the growth at 10 µM (SW-620) was 112%. For the same molecule, the growth at 10 µM (KM12) was 104%, the growth at 10 µM (HT-29) was 96.4% and the growth at 10 µM [4] was 95%. The growth at 10 µM (COLO 205) was 109%, the growth at 10 µM (HOP-62) was 104% and the growth at 10 µM [5] was 104%. It also gave a growth at 10 µM (A549) of 94.7%, a growth at 10 µM (HL-60(TB)) of 92.5% and a growth at 10 µM (786-0) of 100%. The growth at 10 µM (A498) was 88.5%, the growth at 10 µM (RXF 393) was 101% and the growth at 10 µM [6] was 109%. It also gave a growth at 10 µM (DU-145) of 110% and a growth at 10 µM (T47D) of 93.5%.
